TRPC6 inhibitor: mouse TRPC6 channel inhibition; Q61143; HEK293-TRPC6, membrane potential dye, ACh-evoked depolarization; active compounds read low; B-score at 10 µM; 310,000 tested, 1.1% active; AID 2553;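 active = B-score under library mean minus 3 SD, initial fluorescence not abnormally high, positive integrated signal ratio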;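 note: B-score derived from integrated fluorescence ratio over the kinetic read; more negative B-score means stronger inhibition of depolarization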
TRPC4 block: inhibitors of mouse TRPC4 channel. Q9QUQ5. HEK293 TRPC4beta/mu-opioid, DAMGO-evoked Fluo4 calcium flux; active compounds read low. B-score at 10 µM. 300,000 tested, 0.39% active. AID 2247;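 active = B-score over 3 SD under the library average, no early fluorescence shift, positive overall ratio signal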
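material = TRPC4beta/mu-opioid receptor HEK293 cell line | probe or stimulus = sequential submaximal and maximal DAMGO stimulation | compound dosing = one concentration per compound | measured by = Fluo4 Ca2+ flux fluorescence | evaluation = integrated fluorescence ratio relative to baseline, converted to per-well B score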
TRPC4 act: TRPC4 (mouse) channel activation; Q9QUQ5; HEK293 TRPC4beta/mu-opioid, Fluo4 calcium fluorescence; active compounds read high; B-score at 10 µM; 310,000 tested, 0.49% active; AID 2237;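 active = B-score above 5 SD of library B-scores, and initial fluorescence ratio not above library mean plus 5 SD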;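 note: positive B-score marks a calcium rise read as TRPC4 activation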
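Material: TRPC4beta and mu-opioid receptor HEK293 stable cells | Incubation: 45 min room-temperature Fluo4 loading, 110 s read | Detection: Kinetic Fluo4 calcium fluorescence | Measure: Integrated baseline-normalised fluorescence ratio, converted to per-well B score | Benchmarks: Low control buffer alone, high control maximal DAMGO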
TRPC6 activator: activates the mouse TRPC6 cation channel. B-score at 10 µM. 310,000 tested, 0.13% active. HEK293-TRPC6 membrane potential dye fluorescence; active compounds read high;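 active = B-score of the integrated fluorescence ratio above library mean plus 3 SD, and starting fluorescence ratio within library mean plus 5 SD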;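 note: higher score means more depolarization so channel activation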
TRPC4 PAM: TRPC4 (mouse) allosteric potentiation | B-score at 10 µM | Q9QUQ5 | AID 2227 | HEK293 TRPC4beta/mu-opioid, DAMGO EC20, Fluo-4 Ca2+ flux; active compounds read high | 310,000 tested, 0.42% active;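 active = B-score of calcium response area above 5 SD of library B-scores, with initial fluorescence ratio within 5 SD of library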;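 note: B-score of integrated fluorescence ratio over time as area under calcium response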
HEK293 MPD ctr: checks TRPC6 modulator effects in parental HEK293 cells; 2,400 tested, 51% active; membrane potential dye fluorescence; shares compounds with TRPC6 inhibitor; membrane potential signal change, % at 10 µM;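 active = membrane potential signal moves up or down beyond 5 SD from buffer-only wells, on both duplicate plates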
HEK293 MPD ctr 2: second counter-screen for TRPC6 modulators: effect in parental HEK293 cells. shares compounds with TRPC6 inhibitor. membrane potential dye fluorescence; after compound, maximal acetylcholine stimulation. inhibition, % at 10 µM. 2,400 tested, 14% active. AID 488926;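 active = membrane potential signal drops by more than 5 SD from the mean control signal, in both duplicate plates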;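 note: plate controls were acetylcholine ECmax control wells for no effect and buffer only wells for full effect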
TRPC4 ctr mod: selectivity of TRPC6 modulators against mouse TRPC4; percent change from control (negative = decrease, positive = increase), % at 10 µM; shares compounds with TRPC6 inhibitor; HEK293 TRPC4/mu-opioid, membrane potential fluorescence; 2,400 tested, 69% active; AID 488927;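 active = membrane potential signal moved up or down beyond 5 SD of buffer control wells, in both duplicate plates, actives on both sides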;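 note: plate controls were assay buffer wells for no effect and DAMGO maximal-effect wells for full effect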
TRPC4 ctr inh 2: mouse TRPC4 off-target activity of TRPC6 modulators, second screen; inhibition, % at 10 µM; AID 488928; HEK293 TRPC4/mu-opioid, membrane potential dye fluorescence; stimulated with maximal-effect DAMGO; 2,400 tested, 55% active; shares compounds with TRPC6 inhibitor;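 active = drop in membrane potential signal beyond 5 SD of the control wells in both duplicate plates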;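 note: TRPC4 counter screen for TRPC6 hits run under conditions tuned for TRPC6 not TRPC4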
TRPC6 inh conf: mouse TRPC6 inhibitor confirmation | HEK293-TRPC6, membrane potential dye, ACh-evoked depolarization | 3,300 tested, 43% active | shares compounds with TRPC6 inhibitor | inhibition, % at 10 µM;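 active = fluorescence ratio falls more than 5 SD below the full-stimulation control mean, in both duplicate runs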;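 note: integrated fluorescence ratio of peak minus minimum over baseline after agonist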
TRPC6 act conf: confirmation of mouse TRPC6 activators; shares compounds with TRPC6 inhibitor; HEK293-TRPC6 membrane potential dye fluorescence, FDSS; activation, % at 10 µM; 2,800 tested, 11% active;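 active = ratio signal rise beyond 5 SD above unstimulated control wells' mean, seen in both duplicate runs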;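 note: plate controls were buffer EC0 wells for no effect and acetylcholine ECmax response for full effect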
* hit, by the source's call. Sampled rows, rich in hits. Any-hit rate of the full collection: about 2.3%.

`CN1CCN(NC(=O)c2cccc(Br)c2)CC1` gave TRPC6 inhibitor inactive, TRPC4 block inactive, TRPC4 act inactive, TRPC6 activator inactive and TRPC4 PAM 19*.
For CC(=O)O[C@]1(C(C)=O)CC[C@H]2[C@@H]3C[C@H](C)C4=CC(=O)CC[C@]4(C)[C@H]3CC[C@@]21C the results were TRPC6 inhibitor inactive, TRPC4 block inactive, TRPC4 act inactive, TRPC6 activator inactive and TRPC4 PAM inactive.
Screening CCc1ccc2c(c1)[C@]1(C(=O)N2)[C@@H]2C(=O)N(Cc3ccccc3)C(=O)[C@@H]2[C@@H]2CCCN21 returned TRPC6 inhibitor inactive, TRPC4 block inactive, TRPC4 act inactive, TRPC6 activator inactive and TRPC4 PAM inactive.
COCCNS(=O)(=O)c1ccc(C)c(C)c1C was read as TRPC6 inhibitor inactive, TRPC4 block inactive, TRPC4 act inactive, TRPC6 activator inactive and TRPC4 PAM inactive.
Screening O=S(=O)(NCCNc1ncc(C(F)(F)F)cc1Cl)C(F)(F)F returned TRPC6 inhibitor -5.3*, TRPC4 block inactive, TRPC4 act inactive, TRPC6 activator inactive, TRPC4 PAM inactive, HEK293 MPD ctr inactive, HEK293 MPD ctr 2 inactive, TRPC4 ctr mod 14%*, TRPC4 ctr inh 2 32%*, TRPC6 inh conf 50%* and TRPC6 act conf inactive.
`Cc1cnc(NC(=O)CSC(=S)N2CCOCC2)s1` gave TRPC6 inhibitor inactive, TRPC4 block inactive, TRPC4 act inactive, TRPC6 activator inactive and TRPC4 PAM inactive.
For Cc1ccc2nc(NCCCN3CCOCC3)c(C=NCCCN3CCOCC3)c(=O)n2c1 the results were TRPC6 inhibitor -8.9*, TRPC4 block inactive, TRPC4 act inactive, TRPC6 activator inactive, TRPC4 PAM inactive, HEK293 MPD ctr -350%*, HEK293 MPD ctr 2 80%*, TRPC4 ctr mod -66%*, TRPC4 ctr inh 2 53%*, TRPC6 inh conf 64%* and TRPC6 act conf inactive.
For COc1cccc(/C=C/C(=O)c2ccc3c(c2)OCCO3)c1OC the results were TRPC6 inhibitor inactive, TRPC4 block inactive, TRPC4 act inactive, TRPC6 activator inactive and TRPC4 PAM inactive.
Screening COC(=O)CC(N)c1ccc(OC)c2ccccc12 (stereo not given) returned TRPC6 inhibitor -5.3*, TRPC4 block inactive, TRPC4 act inactive, TRPC6 activator inactive, TRPC4 PAM inactive, HEK293 MPD ctr inactive, HEK293 MPD ctr 2 inactive, TRPC4 ctr mod inactive, TRPC4 ctr inh 2 inactive, TRPC6 inh conf inactive and TRPC6 act conf inactive.
Screening Cc1cccc(C(=O)NCC(=O)N2CCOCC2)c1 returned TRPC6 inhibitor inactive, TRPC4 block inactive, TRPC4 act inactive, TRPC6 activator inactive and TRPC4 PAM inactive.
For CCC(C)NC(=S)N1CCN(C(c2ccccc2)c2ccccc2)CC1 (stereo not given) the results were TRPC6 inhibitor inactive, TRPC4 block inactive, TRPC4 act inactive, TRPC6 activator inactive and TRPC4 PAM inactive.
`CCOc1ccc(OCc2ccc(C(=O)N3CCCC3)o2)cc1` gave TRPC6 inhibitor inactive, TRPC4 block inactive, TRPC4 act inactive, TRPC6 activator inactive and TRPC4 PAM inactive.

From PubChem
